Active and inactive are the calls of the source. No cut-off for these calls is given here.
Legend:
D(2) dopamine receptor [1] = molecular target: T1, D(2) dopamine receptor (Homo sapiens, UniProt P14416); experiment: Agonist activity at human dopamine D2L receptor expressed in HEK293 cells assessed as intracellular calcium by fluorescence microplate reader; type: functional, cell-based
In short: (§1)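 Human receptor in HEK293 cells, loaded 45 min at 37 °C with Oregon Green 488 BAPTA-1/AM plus Pluronic F-127 in Krebs-HEPES buffer (pH 7.4). Cells were suspended, plated and held 30 min at 37 °C, 5% CO2. Test compound was injected at rising concentrations. Fluorescence was read at ex 485/em 520 nm for 30 s. Maximum intensity was fitted with a sigmoidal curve. At least two experiments, 4 or 6 replicates each.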

D(1B) dopamine receptor = D(1B) dopamine receptor (Homo sapiens, UniProt P21918); experiment: Displacement of [3H]SCH23390 from human dopamine D5 receptor expressed in CHO cells by scintillation counting; type: cell-based
D(1B) dopamine receptor, sequence (P21918 whole entry): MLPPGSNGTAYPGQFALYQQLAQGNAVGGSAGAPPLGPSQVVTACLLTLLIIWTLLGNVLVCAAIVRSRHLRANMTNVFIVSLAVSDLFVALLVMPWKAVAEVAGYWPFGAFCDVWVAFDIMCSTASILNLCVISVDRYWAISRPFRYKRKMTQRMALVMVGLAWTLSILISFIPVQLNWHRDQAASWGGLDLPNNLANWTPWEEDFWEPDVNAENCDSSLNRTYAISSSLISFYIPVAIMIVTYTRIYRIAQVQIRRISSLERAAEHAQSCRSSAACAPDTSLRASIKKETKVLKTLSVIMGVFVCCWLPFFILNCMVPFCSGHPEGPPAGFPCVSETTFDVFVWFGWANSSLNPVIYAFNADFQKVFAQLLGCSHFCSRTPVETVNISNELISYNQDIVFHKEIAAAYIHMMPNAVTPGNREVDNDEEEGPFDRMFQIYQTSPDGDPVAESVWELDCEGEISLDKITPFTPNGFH

D(1A) dopamine receptor [2] = molecular target: T2, D(1A) dopamine receptor (Homo sapiens, UniProt P21728); experiment: Displacement of [3H]SCH23390 from human dopamine D1 receptor expressed in CHO cells by scintillation counting; type: cell-based
T2 sequence (P21728 whole entry): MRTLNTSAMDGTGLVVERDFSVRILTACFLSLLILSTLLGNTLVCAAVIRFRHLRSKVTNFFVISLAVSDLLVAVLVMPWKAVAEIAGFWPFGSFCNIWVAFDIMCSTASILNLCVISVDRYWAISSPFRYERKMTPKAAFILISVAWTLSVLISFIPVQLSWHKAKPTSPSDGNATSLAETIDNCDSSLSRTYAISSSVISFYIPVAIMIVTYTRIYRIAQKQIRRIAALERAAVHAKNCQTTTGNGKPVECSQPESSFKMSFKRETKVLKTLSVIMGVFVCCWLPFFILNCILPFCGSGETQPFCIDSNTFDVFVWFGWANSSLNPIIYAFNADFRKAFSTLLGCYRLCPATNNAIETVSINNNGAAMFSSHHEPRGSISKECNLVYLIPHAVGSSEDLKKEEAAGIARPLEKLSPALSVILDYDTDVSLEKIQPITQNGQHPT

D(4) dopamine receptor = molecular target: T3, D(4) dopamine receptor (Homo sapiens, UniProt P21917); experiment: Displacement of [3H]spiperone from human dopamine D4 receptor expressed in CHO cells by scintillation counting; type: cell-based
T3 sequence (P21917 whole entry): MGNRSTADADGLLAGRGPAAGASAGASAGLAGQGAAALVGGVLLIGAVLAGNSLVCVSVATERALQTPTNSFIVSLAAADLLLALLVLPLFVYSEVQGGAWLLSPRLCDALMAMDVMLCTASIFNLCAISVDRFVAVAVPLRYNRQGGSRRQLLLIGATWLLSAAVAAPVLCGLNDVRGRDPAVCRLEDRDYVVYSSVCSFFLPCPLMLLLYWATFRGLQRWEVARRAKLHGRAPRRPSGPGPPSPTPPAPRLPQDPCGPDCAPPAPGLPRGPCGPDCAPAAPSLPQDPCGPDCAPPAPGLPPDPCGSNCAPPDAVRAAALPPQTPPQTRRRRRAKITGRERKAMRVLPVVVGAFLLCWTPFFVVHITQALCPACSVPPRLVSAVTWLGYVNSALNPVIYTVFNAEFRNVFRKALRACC

D(1A) dopamine receptor [3] = molecular target: T2, D(1A) dopamine receptor; experiment: Agonist activity at human dopamine D1 receptor expressed in HEK293 cells assessed as intracellular calcium by fluorescence microplate reader; type: functional, cell-based; in short: as §1
D(2) dopamine receptor [4] = molecular target: T1, D(2) dopamine receptor; experiment: Antagonist activity at human dopamine D2L receptor expressed in HEK293 cells assessed as quinpirole-induced intracellular calcium by fluorescence microplate reader; type: functional, cell-based
In short: (§2)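 They were then injected with standard agonist at 1 µM final: SKF 38393 for D1, quinpirole for D2L. Fluorescence was read at ex 485/em 520 nm for 30 s. Peak signal was fitted with a sigmoidal curve. At least two experiments, 4 or 6 replicates each.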

D(1A) dopamine receptor [5] = molecular target: T2, D(1A) dopamine receptor; experiment: Antagonist activity at human dopamine D1 receptor expressed in HEK293 cells assessed as SKF-38393-induced intracellular calcium by fluorescence microplate reader; type: functional, cell-based; in short: as §2
D(2) dopamine receptor [6] = molecular target: T1, D(2) dopamine receptor; experiment: Displacement of [3H]spiperone from human dopamine D2L receptor expressed in CHO cells by scintillation counting; type: cell-based
D(3) dopamine receptor [7] = molecular target: D(3) dopamine receptor (Rattus norvegicus, UniProt P19020); experiment: Displacement of [3H]spiperone from rat dopamine D3 receptor expressed in CHO cells by scintillation counting; type: cell-based
D(3) dopamine receptor (Rattus norvegicus, UniProt P19020), sequence (P19020 whole entry): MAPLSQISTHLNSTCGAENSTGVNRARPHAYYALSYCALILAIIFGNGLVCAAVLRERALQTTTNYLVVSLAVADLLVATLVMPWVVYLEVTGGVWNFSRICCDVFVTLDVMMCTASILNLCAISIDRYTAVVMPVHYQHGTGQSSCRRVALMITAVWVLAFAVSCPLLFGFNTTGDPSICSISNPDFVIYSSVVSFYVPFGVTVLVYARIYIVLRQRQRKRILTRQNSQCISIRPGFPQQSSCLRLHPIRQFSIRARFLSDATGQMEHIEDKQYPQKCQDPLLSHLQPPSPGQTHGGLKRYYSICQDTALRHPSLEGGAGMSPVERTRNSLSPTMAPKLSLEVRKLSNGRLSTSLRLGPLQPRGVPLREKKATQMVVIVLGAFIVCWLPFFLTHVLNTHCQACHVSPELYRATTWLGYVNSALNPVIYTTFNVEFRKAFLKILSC

D(3) dopamine receptor [8] = molecular target: D(3) dopamine receptor (Homo sapiens, UniProt P35462); experiment: Displacement of [3H]spiperone from human dopamine D3 receptor expressed in CHO cells by scintillation counting; type: cell-based
D(3) dopamine receptor (Homo sapiens, UniProt P35462), sequence (P35462 whole entry): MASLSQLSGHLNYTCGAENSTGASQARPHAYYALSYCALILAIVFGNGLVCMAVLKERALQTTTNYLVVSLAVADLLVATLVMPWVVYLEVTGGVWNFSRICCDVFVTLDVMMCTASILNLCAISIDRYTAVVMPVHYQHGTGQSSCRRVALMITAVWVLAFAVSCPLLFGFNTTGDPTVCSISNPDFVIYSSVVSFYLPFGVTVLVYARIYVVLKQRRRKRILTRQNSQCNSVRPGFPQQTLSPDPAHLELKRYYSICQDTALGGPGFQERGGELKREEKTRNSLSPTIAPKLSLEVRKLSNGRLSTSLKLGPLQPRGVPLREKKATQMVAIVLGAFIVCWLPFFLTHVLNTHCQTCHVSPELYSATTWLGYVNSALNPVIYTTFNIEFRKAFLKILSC

T1 sequence (P14416 whole entry): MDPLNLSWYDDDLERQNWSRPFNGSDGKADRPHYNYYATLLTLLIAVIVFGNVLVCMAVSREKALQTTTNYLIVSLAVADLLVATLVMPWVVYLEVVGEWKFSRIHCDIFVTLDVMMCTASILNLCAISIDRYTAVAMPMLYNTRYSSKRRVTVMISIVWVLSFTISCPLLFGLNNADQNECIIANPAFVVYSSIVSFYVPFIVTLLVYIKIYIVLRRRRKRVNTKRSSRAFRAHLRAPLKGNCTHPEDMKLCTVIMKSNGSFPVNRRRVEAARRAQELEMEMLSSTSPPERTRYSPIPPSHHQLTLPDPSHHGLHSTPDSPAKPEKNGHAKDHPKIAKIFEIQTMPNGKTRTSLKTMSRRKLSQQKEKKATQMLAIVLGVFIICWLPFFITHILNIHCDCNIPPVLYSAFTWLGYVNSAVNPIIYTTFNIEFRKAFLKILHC

Row | Compound | Activity (D(2) dopamine receptor [1]) | Ki (D(1B) dopamine receptor) [nM] | Ki (D(1A) dopamine receptor [2]) [nM] | Ki (D(4) dopamine receptor) [nM] | Activity (D(1A) dopamine receptor [3]) | Activity (D(2) dopamine receptor [4]) | Activity (D(1A) dopamine receptor [5]) | Ki (D(2) dopamine receptor [6]) [nM] | Ki (D(3) dopamine receptor [7]) [nM] | Ki (D(3) dopamine receptor [8]) [nM]
1 | COc1cc2c(cc1O)[C@@H]1Cc3ccc(O)c(OC)c3CN1CC2 [STEPHOLIDINE] | inactive | 4.4 | 5.9 | 3750 | inactive | Active | Active | 974 | 30 | 
2 | CN1CCCc2cc(O)ccc2Cc2ccccc2C1 |  | 1810 | 2070 |  | inactive |  | Active |  |  | 
3 | CN1CCc2ccccc2Cc2ccc(O)cc2CC1 | inactive |  |  |  | inactive | Active | Active |  |  | 
4 | COc1ccc2c(c1)CCN(C)CCc1ccccc1C2 | inactive |  |  | 43.4 | inactive | Active | Active |  |  | 
5 | Cc1ccccc1CC1c2ccc(O)cc2CCN1C (stereo unspecified) | inactive |  | 3020 |  | inactive | Active | Active | 2720 |  | 
6 | COc1ccc2c(c1)CCCN(C)Cc1ccccc1C2 | inactive | > 10000 | 1260 | > 10000 | inactive | Active | Active | > 10000 |  | > 10000
7 | COc1ccc2c(c1)CCCN1Cc3ccccc3C21 (stereo unspecified) |  |  |  |  | inactive |  | Active |  |  | 
8 | CN1CCc2cc(O)ccc2CCc2ccccc2C1 | inactive |  |  |  | inactive | Active | Active |  |  | 
9 | COc1ccc2c(c1)CCN1CCc3ccccc3C21 (stereo unspecified) | inactive |  | 2120 |  | inactive | Active | Active |  |  | 
10 | COc1ccc2c(c1)CCN(C)C2Cc1ccccc1C (stereo unspecified) | inactive | > 10000 | 2350 | 6640 | inactive | Active | Active | 7370 |  | > 10000
11 | COc1ccc2c(c1)CCN1Cc3ccccc3CC21 (stereo unspecified) | inactive | 185 | 183 | 2560 | inactive | Active | Active | 320 |  | 251
12 | Oc1cc2c(cc1O)[C@H]1c3ccccc3CN[C@@H]1CC2 | inactive |  |  |  | inactive | Active | Active |  |  | 
13 | CCc1cc(OC)ccc1C1Cc2ccccc2CN1C (stereo unspecified) | inactive | > 10000 | > 10000 | > 10000 | inactive | Active | Active | > 10000 |  | > 10000
14 | COc1ccc2c(c1)CCN(C)Cc1ccccc1CC2 | inactive | 1510 | 1730 | > 10000 | inactive | Active | Active | > 10000 |  | > 10000
15 | Oc1ccc2c(c1)CCN1CCc3ccccc3C21 (stereo unspecified) | inactive | > 10000 | > 10000 | > 10000 | inactive | Active | Active | > 10000 |  | > 10000
16 | Oc1ccc2c(c1)CCN1Cc3ccccc3CC21 (stereo unspecified) | inactive | 41.1 | 136 | 5090 | inactive | Active | Active | 486 |  | 306

From ChEMBL document CHEMBL1152600, “Dibenzazecine scaffold rebuilding--is the flexibility always essential for high dopamine receptor affinities?” (Bioorg Med Chem, 2009)
